From ChEMBL document CHEMBL4622923, “Discovery of 4-Phenylpiperidine-2-Carboxamide Analogues as Serotonin 5-HT2C Receptor-Positive Allosteric Modulators with Enhanced Drug-like Properties” (J Med Chem, 2020)

How the values were obtained:
[1] = target: Sodium-dependent serotonin transporter (Homo sapiens) (UniProt P31645); experiment: Displacement of [3H]-citalopram from human SERT stably expressed in HEK cell membranes at 10 uM incubated for 90 mins under dark condition by scintillation counting analysis relative to control
Sodium-dependent serotonin transporter (Homo sapiens), sequence (P31645 whole entry, looked up): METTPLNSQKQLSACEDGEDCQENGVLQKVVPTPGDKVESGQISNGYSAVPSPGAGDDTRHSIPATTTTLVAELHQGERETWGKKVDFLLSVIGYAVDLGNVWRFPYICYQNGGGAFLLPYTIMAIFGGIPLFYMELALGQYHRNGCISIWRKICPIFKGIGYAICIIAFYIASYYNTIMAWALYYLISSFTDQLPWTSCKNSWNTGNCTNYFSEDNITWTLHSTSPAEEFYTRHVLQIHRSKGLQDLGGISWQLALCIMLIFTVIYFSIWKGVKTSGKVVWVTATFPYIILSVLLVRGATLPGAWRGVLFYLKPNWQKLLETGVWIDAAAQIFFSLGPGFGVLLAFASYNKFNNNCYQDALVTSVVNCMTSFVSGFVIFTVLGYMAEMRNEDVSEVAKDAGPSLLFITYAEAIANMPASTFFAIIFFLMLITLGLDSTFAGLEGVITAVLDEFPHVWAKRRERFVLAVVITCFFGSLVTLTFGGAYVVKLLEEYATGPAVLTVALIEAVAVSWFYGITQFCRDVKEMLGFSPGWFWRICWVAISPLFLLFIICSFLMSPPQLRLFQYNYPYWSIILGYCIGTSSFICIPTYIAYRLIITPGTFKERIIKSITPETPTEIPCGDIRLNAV

[2] = target: GABA-A receptor; anion channel (Rattus norvegicus) (UniProt O09028+P15431+P18506+P18508+P19969+P20236+P23574+P23576+P28471+P28473+P30191+P62813+P63079+P63138+Q91ZM7+Q9ES14); experiment: Displacement of [3H]-muscimol from rat brain GABAA receptor at 10 uM incubated for 90 mins under dark condition by scintillation counting analysis relative to control
[3] = target: D(4) dopamine receptor (Homo sapiens) (UniProt P21917); experiment: Displacement of [3H]-N-methylspiperone from human dopamine D4 receptor stably expressed in HEK cell membranes at 10 uM incubated for 90 mins under dark condition by scintillation counting analysis relative to control
D(4) dopamine receptor (Homo sapiens), sequence (P21917 whole entry): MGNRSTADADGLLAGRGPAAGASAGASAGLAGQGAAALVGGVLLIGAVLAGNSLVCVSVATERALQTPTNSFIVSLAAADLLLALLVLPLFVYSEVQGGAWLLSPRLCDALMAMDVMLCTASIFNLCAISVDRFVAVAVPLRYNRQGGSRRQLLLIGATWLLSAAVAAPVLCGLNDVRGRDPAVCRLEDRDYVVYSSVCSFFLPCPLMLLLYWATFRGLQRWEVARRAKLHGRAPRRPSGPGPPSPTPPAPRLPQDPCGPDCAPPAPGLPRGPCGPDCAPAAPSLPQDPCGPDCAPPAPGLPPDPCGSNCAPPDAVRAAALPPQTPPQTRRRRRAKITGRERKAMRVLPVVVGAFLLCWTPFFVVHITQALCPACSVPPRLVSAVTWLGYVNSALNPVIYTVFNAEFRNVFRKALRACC

5-HT2B receptor = 5-HT2B receptor (Homo sapiens, UniProt P41595); experiment: Displacement of [3H]-LSD from human 5HT2B stably expressed in HEK cell membranes at 10 uM incubated for 90 mins under dark condition by scintillation counting analysis relative to control; conditions: membranes of HEK cells stably expressing human 5HT2B, probe [3H]-LSD
5-HT2B receptor, sequence (P41595 whole entry): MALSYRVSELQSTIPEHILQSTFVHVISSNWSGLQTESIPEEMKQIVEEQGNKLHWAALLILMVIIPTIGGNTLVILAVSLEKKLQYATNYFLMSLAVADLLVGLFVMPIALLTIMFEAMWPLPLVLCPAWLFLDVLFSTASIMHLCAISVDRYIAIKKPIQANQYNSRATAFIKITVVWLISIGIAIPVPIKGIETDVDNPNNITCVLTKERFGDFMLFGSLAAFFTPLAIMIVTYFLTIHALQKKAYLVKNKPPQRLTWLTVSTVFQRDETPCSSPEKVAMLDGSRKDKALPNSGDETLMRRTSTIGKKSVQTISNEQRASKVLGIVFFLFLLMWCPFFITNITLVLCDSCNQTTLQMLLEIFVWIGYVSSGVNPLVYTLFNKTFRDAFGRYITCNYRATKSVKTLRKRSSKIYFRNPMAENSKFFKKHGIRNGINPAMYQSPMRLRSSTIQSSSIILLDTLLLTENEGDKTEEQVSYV

[4] = target: 5-hydroxytryptamine receptor 1E (Homo sapiens) (UniProt P28566); experiment: Displacement of [3H]-5-HT from human 5HT1E stably expressed in HEK cell membranes at 10 uM incubated for 90 mins under dark condition by scintillation counting analysis relative to control
5-hydroxytryptamine receptor 1E (Homo sapiens), sequence (P28566 whole entry): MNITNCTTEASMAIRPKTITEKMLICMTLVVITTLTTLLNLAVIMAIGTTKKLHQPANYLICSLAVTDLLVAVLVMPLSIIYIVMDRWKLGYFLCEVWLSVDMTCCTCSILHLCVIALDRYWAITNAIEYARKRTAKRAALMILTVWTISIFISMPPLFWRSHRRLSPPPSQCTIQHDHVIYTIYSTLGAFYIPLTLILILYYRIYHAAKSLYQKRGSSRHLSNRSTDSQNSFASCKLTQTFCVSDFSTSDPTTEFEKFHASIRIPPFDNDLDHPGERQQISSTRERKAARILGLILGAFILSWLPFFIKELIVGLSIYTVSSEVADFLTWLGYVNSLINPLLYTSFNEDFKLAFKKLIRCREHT

[5] = target: Alpha-2C adrenergic receptor (Homo sapiens) (UniProt P18825); experiment: Displacement of [3H]-rauwolscine from human adrenergic alpha2C receptor stably expressed in MDCK cell membranes at 10 uM incubated for 90 mins under dark condition by scintillation counting analysis relative to control
Alpha-2C adrenergic receptor (Homo sapiens), sequence (P18825 whole entry): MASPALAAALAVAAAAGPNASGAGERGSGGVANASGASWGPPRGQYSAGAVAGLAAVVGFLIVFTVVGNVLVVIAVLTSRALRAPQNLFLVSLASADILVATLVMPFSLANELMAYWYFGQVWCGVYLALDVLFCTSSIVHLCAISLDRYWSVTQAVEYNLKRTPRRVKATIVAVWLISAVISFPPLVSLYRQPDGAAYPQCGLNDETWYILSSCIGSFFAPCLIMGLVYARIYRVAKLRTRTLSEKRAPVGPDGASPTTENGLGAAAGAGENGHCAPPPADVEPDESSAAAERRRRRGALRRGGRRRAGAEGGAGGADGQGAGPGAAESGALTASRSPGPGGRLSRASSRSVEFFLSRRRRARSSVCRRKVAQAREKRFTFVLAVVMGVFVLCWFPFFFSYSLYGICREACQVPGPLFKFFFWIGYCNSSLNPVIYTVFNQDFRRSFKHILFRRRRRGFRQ

[6] = target: Beta-1 adrenergic receptor (Homo sapiens) (UniProt P08588); experiment: Displacement of [125I]-pindolol from human beta1 adrenergic receptor expressed in CHO FLp-In cell membranes at 10 uM incubated for 90 mins under dark condition by scintillation counting analysis relative to control
Beta-1 adrenergic receptor (Homo sapiens), sequence (P08588 whole entry, looked up): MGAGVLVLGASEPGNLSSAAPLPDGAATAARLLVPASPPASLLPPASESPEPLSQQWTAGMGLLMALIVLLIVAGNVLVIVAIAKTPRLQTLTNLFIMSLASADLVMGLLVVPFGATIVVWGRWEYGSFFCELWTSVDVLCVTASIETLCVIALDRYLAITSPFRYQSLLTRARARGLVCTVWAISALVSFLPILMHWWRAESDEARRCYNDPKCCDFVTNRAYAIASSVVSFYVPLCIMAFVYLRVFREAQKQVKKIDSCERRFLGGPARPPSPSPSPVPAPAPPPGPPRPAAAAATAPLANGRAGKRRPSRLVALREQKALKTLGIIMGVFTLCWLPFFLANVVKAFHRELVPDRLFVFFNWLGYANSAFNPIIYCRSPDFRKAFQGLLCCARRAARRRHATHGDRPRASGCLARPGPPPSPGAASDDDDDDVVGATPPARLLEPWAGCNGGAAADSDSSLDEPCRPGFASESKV

[7] = target: Cannabinoid receptor 2 (Homo sapiens) (UniProt P34972); experiment: Displacement of [3H]-CP55940 from human CB2 receptor expressed in HEK-Flp-In cell membranes at 10 uM incubated for 90 mins under dark condition by scintillation counting analysis relative to control
Cannabinoid receptor 2 (Homo sapiens), sequence (P34972 whole entry): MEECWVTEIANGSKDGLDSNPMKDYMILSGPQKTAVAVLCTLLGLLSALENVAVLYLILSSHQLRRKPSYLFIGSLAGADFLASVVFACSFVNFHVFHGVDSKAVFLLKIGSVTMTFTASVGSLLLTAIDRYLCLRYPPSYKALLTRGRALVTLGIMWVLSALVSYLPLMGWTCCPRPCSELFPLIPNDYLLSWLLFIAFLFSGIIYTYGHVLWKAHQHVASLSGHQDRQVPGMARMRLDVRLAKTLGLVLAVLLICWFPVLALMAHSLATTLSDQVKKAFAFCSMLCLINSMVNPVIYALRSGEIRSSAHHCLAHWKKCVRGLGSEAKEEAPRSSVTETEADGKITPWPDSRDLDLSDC

[8] = target: Mu-type opioid receptor (Homo sapiens) (UniProt P35372); experiment: Displacement of [3H]-DAMGO from human mu opioid receptor stably expressed in HEK cell membranes at 10 uM incubated for 90 mins under dark condition by scintillation counting analysis relative to control
Mu-type opioid receptor (Homo sapiens), sequence (P35372 whole entry): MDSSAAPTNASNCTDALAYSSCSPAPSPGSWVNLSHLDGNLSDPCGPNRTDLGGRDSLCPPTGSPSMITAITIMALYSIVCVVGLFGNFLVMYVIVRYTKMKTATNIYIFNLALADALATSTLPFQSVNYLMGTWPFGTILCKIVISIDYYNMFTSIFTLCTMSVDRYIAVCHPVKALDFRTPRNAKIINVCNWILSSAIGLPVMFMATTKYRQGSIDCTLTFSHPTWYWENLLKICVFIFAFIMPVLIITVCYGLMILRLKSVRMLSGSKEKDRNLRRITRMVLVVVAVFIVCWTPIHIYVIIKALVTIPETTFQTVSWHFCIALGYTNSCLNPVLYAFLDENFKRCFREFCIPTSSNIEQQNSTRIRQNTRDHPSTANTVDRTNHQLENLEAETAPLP

[9] = Fraction unbound in rat plasma; type: ADME, cell-free
How it was run: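 Free fraction measured in rat plasma.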

CYP2D6 = CYP2D6 (Homo sapiens, UniProt P10635); experiment: Inhibition of CYP2D6 (unknown origin) at 10 uM relative to control; type: ADME
CYP2D6, sequence (P10635 whole entry, canonical isoform): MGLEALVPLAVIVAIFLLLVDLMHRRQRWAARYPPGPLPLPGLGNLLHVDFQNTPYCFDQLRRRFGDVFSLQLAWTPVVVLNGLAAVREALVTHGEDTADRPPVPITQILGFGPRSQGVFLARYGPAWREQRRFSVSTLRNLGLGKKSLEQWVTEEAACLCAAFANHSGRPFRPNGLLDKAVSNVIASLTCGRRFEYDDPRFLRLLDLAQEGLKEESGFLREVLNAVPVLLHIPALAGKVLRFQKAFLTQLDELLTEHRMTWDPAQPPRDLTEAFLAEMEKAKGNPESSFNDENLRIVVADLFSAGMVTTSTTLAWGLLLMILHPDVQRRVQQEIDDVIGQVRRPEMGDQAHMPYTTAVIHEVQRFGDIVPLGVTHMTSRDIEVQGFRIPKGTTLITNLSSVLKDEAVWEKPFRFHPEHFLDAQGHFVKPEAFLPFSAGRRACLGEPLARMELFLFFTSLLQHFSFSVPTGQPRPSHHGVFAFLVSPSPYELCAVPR
How it was run: (§1)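 Each CYP isoform inhibition assay run with test compound at 10 µM; reported as percent inhibition.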

CYP1A2 = CYP1A2 (Homo sapiens, UniProt P05177); experiment: Inhibition of CYP1A2 (unknown origin) at 10 uM relative to control; type: ADME; how it was run: as §1
CYP1A2, sequence (P05177 whole entry): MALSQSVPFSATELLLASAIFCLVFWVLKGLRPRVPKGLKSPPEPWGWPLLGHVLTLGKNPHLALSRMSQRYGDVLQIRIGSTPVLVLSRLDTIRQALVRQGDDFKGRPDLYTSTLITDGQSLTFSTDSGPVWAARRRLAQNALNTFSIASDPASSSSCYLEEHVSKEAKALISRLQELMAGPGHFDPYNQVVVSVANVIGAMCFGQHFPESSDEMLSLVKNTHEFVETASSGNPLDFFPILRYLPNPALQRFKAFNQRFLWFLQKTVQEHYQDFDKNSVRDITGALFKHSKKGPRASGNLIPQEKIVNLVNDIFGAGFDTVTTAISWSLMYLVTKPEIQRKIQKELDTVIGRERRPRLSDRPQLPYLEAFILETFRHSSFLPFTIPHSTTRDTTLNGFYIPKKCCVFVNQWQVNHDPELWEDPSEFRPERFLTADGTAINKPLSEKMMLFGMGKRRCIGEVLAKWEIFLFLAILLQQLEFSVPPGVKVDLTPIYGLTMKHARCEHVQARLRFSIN

[10] = Apparent permeability across basolateral to apical side in MDCK-MDR1 cells; type: ADME, cell-based, Canis lupus familiaris; conditions: dog
[11] = Volume of distribution at steady state in Sprague-Dawley rat at 10 mg/kg, iv; type: ADME, organism-based; conditions: in vivo
How it was run: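 Male Sprague-Dawley rats, 200–250 g, n = 3/group, randomly assigned; dosed 10 mg/kg iv or 20 mg/kg po in 10% DMSO:90% HP-β-CD. Retro-orbital blood sampled predose and 0.08 (iv only), 0.25, 0.5, 1, 2, 4, 8, 24 h. Noncompartmental analysis; Cmax read directly from plasma concentration–time plot; mean ± SEM.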

[12] = AUC (0 to infinity) in Sprague-Dawley rat at 10 mg/kg, iv; type: ADME, organism-based; parameters: dose 10 mg/kg, route intravenous, time infinity; conditions: in vivo
[13] = target: T1, 5-hydroxytryptamine receptor 2C (Homo sapiens, UniProt P28335); experiment: Agonist activity at human 5HT2CR expressed in CHO cells assessed as increase in intracellular calcium release at 1 nM incubated for 15 mins measured at 1 secs interval for 120 secs by calcium 4 dye based FLIPR assay relative to 5-HT; type: cell-based; conditions: 0.001 µM
T1 sequence (P28335 whole entry): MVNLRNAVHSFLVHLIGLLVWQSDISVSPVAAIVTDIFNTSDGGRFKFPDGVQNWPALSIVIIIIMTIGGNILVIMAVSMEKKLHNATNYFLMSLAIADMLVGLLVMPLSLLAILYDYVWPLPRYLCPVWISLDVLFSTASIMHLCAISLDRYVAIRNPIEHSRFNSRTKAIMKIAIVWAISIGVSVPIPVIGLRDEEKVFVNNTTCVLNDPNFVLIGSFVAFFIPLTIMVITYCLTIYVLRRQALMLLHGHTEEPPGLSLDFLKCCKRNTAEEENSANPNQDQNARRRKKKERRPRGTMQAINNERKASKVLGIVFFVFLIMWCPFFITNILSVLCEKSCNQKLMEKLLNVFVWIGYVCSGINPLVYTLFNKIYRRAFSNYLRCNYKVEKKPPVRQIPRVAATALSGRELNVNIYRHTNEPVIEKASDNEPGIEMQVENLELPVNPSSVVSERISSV
How it was run: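 h5-HT2CR (unedited INI isoform) stably expressed in CHO cells; cells plated ~24 h, serum-free medium 3 h, then Calcium 4 dye with 2.5 mM probenecid in Ca/Mg-free HBSS pH 7.4 for 60 min at 37°C plus 15 min at room temperature. Compound given alone, read for 15 min before 5-HT. Peak fluorescence is expressed relative to the 5-HT Emax. 4-6 biological replicates, each in triplicate.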

Rattus norvegicus [14] = experiment: In vivo agonist activity at 5HT2CR in Sprague-Dawley rat assessed as increase in number of rat choosing drug associated lever at 0.5 to 5 mg/kg, ip treated 30 mins prior to test by drug discrimination test; type: organism-based; conditions: 0.5 h
How it was run: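 Male Sprague-Dawley rats (n = 13), water-restricted, trained to discriminate WAY163909 (0.75 mg/kg ip, 15 min pretreatment) from saline in a two-lever FR20 water-reinforced task. Test compound given ip at 0.5, 1.0, 2.0 and 5.0 mg/kg, 30 min before a 15 min test. Read-out is the percentage of rats selecting the WAY163909 lever; response rate is also recorded.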

Rattus norvegicus [15] = experiment: Potentiation of WAY163909-induced neurobiological activity in Sprague-Dawley rat assessed as increase in number of rat choosing WAY163909 associated lever at 2 mg/kg, ip treated 15 mins prior to WAY163909 addition and measured after 15 mins in presence of 5HT2CR antagonist SB242084 by drug discrimination test (reference value: 53%); type: functional
How it was run: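 Two-lever FR20 drug discrimination in male Sprague-Dawley rats (n = 13) trained on WAY163909 0.75 mg/kg ip versus saline. SB242084 (0.5 mg/kg ip) given 15 min before WAY163909. Test compound (2 mg/kg ip) given 15 min before WAY163909 (0.5 mg/kg ip). Rats placed in chambers 15 min after WAY163909. Read-out is the percentage of rats choosing the WAY163909 lever.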

O=C(NC[C@H](O)CO)[C@@H]1C[C@H](c2ccccc2)CCN1 (mixture of isomers)
inhibition [1]: 47.5%
inhibition [2]: 7%
inhibition [3]: -9.3%
inhibition at 1.5 h, 10 µM (5-HT2B receptor): -7.2%
inhibition [4]: 6.3%
inhibition [5]: -1.8%
inhibition [6]: -7.7%
inhibition [7]: 30.6%
inhibition [8]: 23.3%
Fu [9]: 66%
inhibition at 10 µM (CYP2D6): 1.9%
inhibition at 10 µM (CYP1A2): 11.8%
Papp [10]: 1.3 ×10⁻⁶ cm/s
Vdss [11]: 5.4 L/kg
AUC [12]: 3065.6 ng·h/mL
Activity [13]: Not Active
Activity (Rattus norvegicus [14]): Non-Toxic
Activity (Rattus norvegicus [15]): 0%
